Results: PubChem BioAssay AID1216 (Sanford-Burnham Center for Chemical Genomics, 2008)
Among all 190,000 compounds or so, about 660 (0.35%) were called active. The sample holds actives, similar compounds and a random draw of the others, so the mix is not that of the screen. Unmarked numbers belong to inactive results.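 How the source made its calls: active means activation factor of 2 or more at 20 µM; inactive means the rest.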

Biological target: Mannose-6-phosphate isomerase (Homo sapiens) (UniProt P34949)
Sequence (P34949 whole entry, looked up): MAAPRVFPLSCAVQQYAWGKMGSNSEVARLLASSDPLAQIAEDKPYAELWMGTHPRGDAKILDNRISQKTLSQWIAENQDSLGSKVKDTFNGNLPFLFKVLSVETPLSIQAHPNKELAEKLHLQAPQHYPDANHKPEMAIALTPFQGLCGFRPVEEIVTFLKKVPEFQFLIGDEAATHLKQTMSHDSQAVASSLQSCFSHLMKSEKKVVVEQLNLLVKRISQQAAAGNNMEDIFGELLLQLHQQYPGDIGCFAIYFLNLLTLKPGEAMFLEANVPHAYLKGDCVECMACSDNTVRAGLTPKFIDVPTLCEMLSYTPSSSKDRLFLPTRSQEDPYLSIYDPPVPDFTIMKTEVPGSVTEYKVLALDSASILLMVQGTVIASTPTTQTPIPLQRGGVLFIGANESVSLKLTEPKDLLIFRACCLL
Assay: human PMI activators, high substrate, primary screen, biochemical, fluorescence intensity, near-saturating mannose 6-phosphate (AID 1216)
Settings: coupled PMI enzyme assay, resazurin fluorescence, 20 min; at 20 µM; active compounds read high; 1 = untreated enzyme, 0 = substrate-free blank
Summary of the method: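 Test system: Human PMI in coupled enzyme assay | Input: 15 ng/mL PMI | Medium: HEPES-buffered pH 7.4 with magnesium and detergent | Compound: One concentration, 20 µM, in 1% DMSO | Incubation: Enzyme reaction with compound 20 min at room temperature | Detection: Diaphorase-driven resazurin-to-resorufin fluorescence, excitation 544, emission 590 nm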

| SMILES | activation factor |
| --- | --- |
| O=C(Nc1ccccc1N1CCN(C(=O)c2ccccc2)CC1)c1ccc2c(c1)OCO2 | 0.9 |
| COc1ccccc1CC(=O)Nc1ccc(F)cc1F | 1 |
| COc1ccc(N2CCN(C(=O)CCSCc3ccccc3F)CC2)cc1 | 0.9 |
| OCC(O)CN(c1ccccc1)c1ccccc1 (stereo unspecified) | 1 |
| CC1(C)OC(=O)C(=CSc2ccc(C(C)(C)C)cc2)C(=O)O1 | 1.1 |
| C=CCN(C(=O)c1cc(C)cc(C)c1)C1(C(=O)Nc2ccccc2)CCN(C(C)C)CC1 | 1 |
| CCOC(=O)/C(=N\Nc1cc(Cl)ccc1Cl)N1CCN(C)CC1 | 1 |
| N=c1c2c3c(sc2ncn1N)CCCC3 | 0.9 |
| Cc1ccccc1N/N=C/c1ccc(N2CCOCC2)cc1 | 2.4 (active) |
| COc1ccc(Cc2nnnn2CC(=O)O)cc1 | 1.1 |
| CS(=O)(=O)N(CC(=O)NC1CCCC1)Cc1ccc(F)cc1 | 1 |
| CCOC(=O)C1=C(C)NC(SC)=NC1c1ccccc1 (stereo unspecified) | 2.7 (active) |
| Cc1ccc(N/N=C2\COC(C)(C)CC2=O)cc1 | 1.9 |
| COCCn1c(C)cc(C2=NNC(=Nc3ccc(F)cc3)SC2)c1C | 1.3 |
| COc1ccccc1N1N=C(c2cccs2)CC1c1ccccc1 (stereo unspecified) | 1.2 |
| COC(=O)c1sc(=S)n(-c2ccccc2)c1N | 0.9 |
| Cc1nc(C)c(-c2csc(NCCc3ccccc3)n2)s1 | 1 |
| Cc1cc(OCCCN2CCN(Cc3ccccc3)CC2)ccc1[N+](=O)[O-] | 1 |

| SMILES | activation factor |
| --- | --- |
| O=C(CSc1ncccn1)NCCc1ccccc1 | 1 |
| O=c1oc2ccccc2cc1-c1cn(-c2ccccc2)c(=S)[nH]1 | 2.3 (active) |
| O=C(Nc1cccnc1)c1cc2cc(Br)ccc2oc1=O | 1.1 |
| Cn1cc(C(=O)NCc2ccccc2F)cn1 | 1 |
| CC(C)N(C(=O)Cn1cc(SCC(=O)N2CCCC2)c2ccccc21)C(C)C | 1 |
| O=C(CSc1nnc(-c2ccc([N+](=O)[O-])cc2)o1)Nc1ccccn1 | 1 |
| Cc1ccc(-c2nc(C)sc2CC(=O)OCC(=O)Nc2c(F)cccc2F)cc1 | 0.9 |
| O=S1(=O)CC/C(=N\Nc2ccc(F)cc2)c2ccsc21 | 2.6 (active) |
| Cc1cccc(C)c1NC(=S)N(Cc1cccnc1)Cc1ccccc1Cl | 0.8 |
| COc1ccc(C(=O)CSc2nc(C)cc(C)n2)cc1[N+](=O)[O-] | 0.9 |
| CCCCN=C1C([N+](=O)[O-])=CC=C2C1=NC1(CCCCC1)N2O | 0.5 |
| Cc1cccc(N=C2NC(=O)/C(=C/c3cn(C)c4ccccc34)S2)c1 | 0.9 |
| COc1cccc(-n2cc3c(c2-c2ccccc2)c(=O)n(C)c(=O)n3C)c1 | 1 |
| COC(=O)C(NS(=O)(=O)c1ccc(F)cc1)c1ccccc1 (stereo unspecified) | 0.9 |
| Cn1cccc1/C=N/NC(=O)c1ccc(OC(F)(F)C(F)F)cc1 | 0.9 |
| COC(=O)Cc1cc(=O)n(-c2nc3ccccc3s2)[nH]1 | 2 (active) |
| Cc1cc(C)c(OCCN2CC(C)OC(C)C2)c(Br)c1 (stereo unspecified) | 0.9 |
| O=C(CCCn1c(=O)c2sccc2n(CC(=O)NCC2CCCO2)c1=O)NCc1ccco1 (stereo unspecified) | 0.9 |
